# Data taken from PMC10883374 (Science Advances, 2022).
# Where a chain is given by its changes, count along the chain named. “Also recorded” adds a separate entry of the source.
# How the values were obtained:
# [1] = target: T1, hSAMTOR MTase domain (residues 91 to 405) interaction with GATOR1-KICSTOR (Homo sapiens, UniProt Q1RMZ1); experiment: Co-IP of hSAMTOR C-terminal MTase domain; type: biochemical; settings: hSAMTOR CTD alone, HEK 293T cell lysates, 0.5 mM SAM
# T1 sequence (Q1RMZ1 91-405): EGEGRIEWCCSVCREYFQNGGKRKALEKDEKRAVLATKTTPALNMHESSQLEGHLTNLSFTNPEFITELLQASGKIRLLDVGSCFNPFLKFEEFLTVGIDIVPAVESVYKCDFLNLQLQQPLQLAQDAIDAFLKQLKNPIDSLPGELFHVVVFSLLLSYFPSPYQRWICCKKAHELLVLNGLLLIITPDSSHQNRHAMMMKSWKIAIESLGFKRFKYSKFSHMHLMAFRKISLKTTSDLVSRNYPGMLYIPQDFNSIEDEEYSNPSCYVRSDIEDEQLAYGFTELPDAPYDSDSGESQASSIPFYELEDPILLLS
# T1 sequence (Q12980 1-569 partner): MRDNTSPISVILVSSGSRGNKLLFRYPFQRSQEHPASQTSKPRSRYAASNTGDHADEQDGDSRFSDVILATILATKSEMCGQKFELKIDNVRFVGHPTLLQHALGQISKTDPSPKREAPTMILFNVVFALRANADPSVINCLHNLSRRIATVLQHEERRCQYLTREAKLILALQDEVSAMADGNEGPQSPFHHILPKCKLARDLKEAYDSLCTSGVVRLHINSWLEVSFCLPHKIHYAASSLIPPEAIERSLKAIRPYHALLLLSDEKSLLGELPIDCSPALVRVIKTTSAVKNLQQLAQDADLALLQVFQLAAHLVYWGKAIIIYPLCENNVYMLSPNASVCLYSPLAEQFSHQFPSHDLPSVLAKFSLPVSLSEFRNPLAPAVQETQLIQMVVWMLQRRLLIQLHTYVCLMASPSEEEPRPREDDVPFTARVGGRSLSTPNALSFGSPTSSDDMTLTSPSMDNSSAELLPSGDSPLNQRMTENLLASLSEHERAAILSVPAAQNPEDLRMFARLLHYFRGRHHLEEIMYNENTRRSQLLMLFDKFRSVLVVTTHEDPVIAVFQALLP
# T1 sequence (Q9Y664 1-436 partner): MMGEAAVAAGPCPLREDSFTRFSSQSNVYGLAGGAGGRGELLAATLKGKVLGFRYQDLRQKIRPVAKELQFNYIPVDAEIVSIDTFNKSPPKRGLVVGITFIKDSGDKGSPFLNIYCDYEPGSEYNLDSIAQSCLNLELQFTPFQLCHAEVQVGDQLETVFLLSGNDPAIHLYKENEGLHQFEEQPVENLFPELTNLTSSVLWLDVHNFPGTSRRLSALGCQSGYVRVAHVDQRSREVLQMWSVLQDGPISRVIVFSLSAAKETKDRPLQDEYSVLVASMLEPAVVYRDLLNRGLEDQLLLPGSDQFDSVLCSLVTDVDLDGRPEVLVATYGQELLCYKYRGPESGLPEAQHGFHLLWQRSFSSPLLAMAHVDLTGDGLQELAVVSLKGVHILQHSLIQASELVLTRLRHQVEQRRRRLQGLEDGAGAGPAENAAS
# [2] = target: T2, D190A hSAMTOR interaction with GATOR1-KICSTOR (Homo sapiens, UniProt Q1RMZ1, D190A); experiment: Co-IP of Flag-hSAMTOR-D190A with HA-Nprl3 and Myc-Kaptin with or without SAM; type: biochemical; settings: HEK 293T cell lysates, 0.5 mM SAM
# T2 sequence (Q1RMZ1 1-405 D190A): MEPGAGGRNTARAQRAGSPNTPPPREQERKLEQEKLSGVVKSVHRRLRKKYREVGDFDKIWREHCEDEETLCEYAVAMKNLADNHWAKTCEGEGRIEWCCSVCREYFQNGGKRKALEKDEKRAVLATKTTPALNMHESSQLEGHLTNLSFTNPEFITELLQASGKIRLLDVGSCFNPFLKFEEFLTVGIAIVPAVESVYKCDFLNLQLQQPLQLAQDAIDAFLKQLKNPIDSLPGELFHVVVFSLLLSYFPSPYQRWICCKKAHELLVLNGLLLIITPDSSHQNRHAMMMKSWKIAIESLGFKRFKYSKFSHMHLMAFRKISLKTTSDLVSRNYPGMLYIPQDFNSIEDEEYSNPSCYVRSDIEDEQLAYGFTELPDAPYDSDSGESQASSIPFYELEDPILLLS
# [3] = target: N-terminal truncated dSAMTOR (Δ1-64) (Drosophila melanogaster, UniProt Q9W138); experiment: ITC ligand binding, Δ1-64 dSAMTOR
# In short: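 Tag-free dSAMTOR, expressed as His6-SUMO fusion in E. coli BL21(DE3), purified by Ni-NTA and gel filtration into 10 mM Hepes pH 7.5, 150 mM NaCl, 1 mM DTT. At 25°C, 1 mM SAM or SAH was titrated into 0.2 mM protein over 20 injections, with a background titration into buffer. Single-site fit gave Kd, ΔH and n; ΔG and ΔS were calculated. Runs: three for measurable binding, two for undetectable binding.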
# [4] = target: T3, hSAMTOR (WT) interaction with GATOR1-KICSTOR (Homo sapiens, UniProt Q1RMZ1); type: biochemical; settings: WT full-length hSAMTOR, HEK 293T cell lysates, 0.5 mM SAM
# T3 sequence (Q1RMZ1 1-405): T2 sequence (Q1RMZ1 1-405 D190A) with A190D
# Sequence of N-terminal truncated dSAMTOR (Δ1-64) (Q9W138 65-302, stated change not applied): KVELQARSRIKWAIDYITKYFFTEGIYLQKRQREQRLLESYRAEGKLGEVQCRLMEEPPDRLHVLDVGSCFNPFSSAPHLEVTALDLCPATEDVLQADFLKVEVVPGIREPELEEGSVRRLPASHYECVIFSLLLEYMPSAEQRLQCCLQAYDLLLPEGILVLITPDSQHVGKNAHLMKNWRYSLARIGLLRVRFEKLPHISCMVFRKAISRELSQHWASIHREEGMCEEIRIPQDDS
structure (smiles),measurement,setting,value
"C[S+](CC[C@H](N)C(=O)[O-])C[C@H]1O[C@@H](n2cnc3c(N)ncnc32)[C@H](O)[C@@H]1O (stereo partly shown) [SAM, S-adenosylmethionine]",effect of SAM on interaction of the MTase domain with GATOR1-KICSTOR (co-IP),[1],no apparent effect
same,effect of SAM on interaction of hSAMTOR with GATOR1-KICSTOR (co-IP),[2],comparable interactions with GATOR1 and KICSTOR in both the absence and presence of SAM
same,Kd,[3],6.78 ± 0.75 µM
same,TΔS,"[3]; ITC, 25°C, Δ1-64 dSAMTOR",5.89 kcal/mol
same,n value,"[3]; ITC, 25°C, Δ1-64 dSAMTOR",0.91 ± 0.01
same,ΔH,"[3]; ITC, 25°C, Δ1-64 dSAMTOR",-1.16 ± 0.01 kcal/mol
same,effect of SAM on interaction of hSAMTOR with GATOR1-KICSTOR (co-IP),[4],essentially disrupts its interactions with GATOR1-KICSTOR; also recorded: substantially weakens the interaction
